Experimental data from ChEMBL document CHEMBL3046551, “Design, synthesis, and particular biological behaviors of chain-opening nitromethylene neonicotinoids with cis configuration” (2012).

Tests used:
Type in all cases: functional
[1] = system: Aphis craccivora; test: Insecticidal activity against adult Aphis craccivora (cowpea aphid) assessed as […] activity at 500 mg/l after 24 hr
Summary of the method: (§1)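 Apterous adult aphids (40−60 per horsebean seedling) on seedlings dipped 5 s in DMF stock diluted with water containing Triton X-100 (0.1 mg L⁻¹); series concentrations 500.0, 250.0, 125.0 mg L⁻¹ and others. Held at 25 ± 1 °C, 50% RH. Triton water served as control. Mortality scored at 24 h, three repetitions, corrected, probit analysis.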

[2] = system: Aphis craccivora; test: Insecticidal activity against adult Aphis craccivora (cowpea aphid) assessed as […] activity after 24 hr; summary of the method: as §1
[3] = system: Empoasca; test: Insecticidal activity against Empoasca (Green Leafhopper)
[4] = system: Aphis craccivora; test: Repellent activity against adult Aphis craccivora (cowpea aphid) at 500 mg/l
Summary of the method: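 Y-tube olfactometer choice test. Aphid-free horsebean seedlings were dipped 5 s in DMF-dissolved compound diluted in water with Triton X-100 (0.1 mg L⁻¹) and dried. Treated and control seedlings were placed in opposite arms, and apterous adults were introduced into the third arm. The olfactometer was covered with black cloth at 25 ± 1 °C, 50% RH. Adults per arm were counted after 1 h; three repeats.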

Structure (SMILES): CCOC1CCC([N+](=O)[O-])=C(N(C)Cc2ccc(Cl)nc2)N1C (stereo unspecified)
- mortality at 500 µg/mL [1]: 23.3%

Structure (SMILES): CCN(Cc1ccc(Cl)nc1)C1=C([N+](=O)[O-])C(C)CC(OC)N1C (stereo unspecified)
- mortality at 500 µg/mL [1]: 27.6%

Structure (SMILES): CCOC1CC(C)C([N+](=O)[O-])=C(NCc2ccc(Cl)nc2)N1CC (stereo unspecified)
- mortality at 500 µg/mL [1]: 85.2%

Structure (SMILES): COC1CC(C)C([N+](=O)[O-])=C(N(C)Cc2ccc(Cl)nc2)N1C (stereo unspecified)
- mortality at 500 µg/mL [1]: 23.4%

Structure (SMILES): CCN(Cc1ccc(Cl)nc1)C1=C([N+](=O)[O-])CCC(OC(C)C)N1C (stereo unspecified)
- mortality at 500 µg/mL [1]: 15.3%

Structure (SMILES): CC(C)OC1CC(C)C([N+](=O)[O-])=C2N(Cc3ccc(Cl)nc3)CCN21 (stereo unspecified)
- LC50 [2]: 262 µM
- mortality at 500 µg/mL [1]: 100%

Structure (SMILES): CCN1C(NCc2ccc(Cl)nc2)=C([N+](=O)[O-])C(C)CC1OC(C)C (stereo unspecified)
- mortality at 500 µg/mL [1]: 75%

Structure (SMILES): CCN(Cc1ccc(Cl)nc1)C1=C([N+](=O)[O-])C(C)CC(OC(C)C)N1C (stereo unspecified)
- mortality at 500 µg/mL [1]: 25.8%

Structure (SMILES): C=CCOC1CCC([N+](=O)[O-])=C(N(C)Cc2ccc(Cl)nc2)N1C (stereo unspecified)
- mortality at 500 µg/mL [1]: 15.8%

Structure (SMILES): CCN(Cc1ccc(Cl)nc1)/C(=C/[N+](=O)[O-])NC [NITENPYRAM]
- LC95 [3]: 40 ppm

Structure (SMILES): O=[N+]([O-])/N=C1\NCCN1Cc1ccc(Cl)nc1 [IMIDACLOPRID]
- LC50 [2]: 30.9 µM
- mortality at 500 µg/mL [1]: 100%

Structure (SMILES): CC(C)OC1CC(C)C([N+](=O)[O-])=C(N(C)Cc2ccc(Cl)nc2)N1C (stereo unspecified)
- mortality at 500 µg/mL [1]: 25.9%

Structure (SMILES): C=CCOC1CC(C)C([N+](=O)[O-])=C(N(CC)Cc2ccc(Cl)nc2)N1C (stereo unspecified)
- mortality at 500 µg/mL [1]: 19.5%

Structure (SMILES): CCOC1CCC([N+](=O)[O-])=C(N(CC)Cc2ccc(Cl)nc2)N1C (stereo unspecified)
- mortality at 500 µg/mL [1]: 17.7%

Structure (SMILES): N/C(=C\[N+](=O)[O-])NCc1ccc(Cl)nc1
- LC95 [3]: >200 ppm

Structure (SMILES): CCOC1CC(C)C([N+](=O)[O-])=C(N(C)Cc2ccc(Cl)nc2)N1C (stereo unspecified)
- mortality at 500 µg/mL [1]: 17.1%

Structure (SMILES): CCCOC1CC(C)C([N+](=O)[O-])=C(N(CC)Cc2ccc(Cl)nc2)N1C (stereo unspecified)
- mortality at 500 µg/mL [1]: 27.2%

Structure (SMILES): CCCOC1CCC([N+](=O)[O-])=C(N(CC)Cc2ccc(Cl)nc2)N1C (stereo unspecified)
- mortality at 500 µg/mL [1]: 23.7%

Structure (SMILES): CCN(Cc1ccc(Cl)nc1)C1=C([N+](=O)[O-])CCC(O)N1C (stereo unspecified)
- mortality at 500 µg/mL [1]: 16.2%

Structure (SMILES): CCC1CC(OC(C)C)N(C)C(NCc2ccc(Cl)nc2)=C1[N+](=O)[O-] (stereo unspecified)
- mortality at 500 µg/mL [1]: 83.6%

Structure (SMILES): CCCOC1CC(C)C([N+](=O)[O-])=C(NCc2ccc(Cl)nc2)N1CC (stereo unspecified)
- mortality at 500 µg/mL [1]: 94.6%

Structure (SMILES): CCCOC1CCC([N+](=O)[O-])=C(N(C)Cc2ccc(Cl)nc2)N1C (stereo unspecified)
- mortality at 500 µg/mL [1]: 15.2%

Structure (SMILES): CCC1CC(OC)N(CC)C(NCc2ccc(Cl)nc2)=C1[N+](=O)[O-] (stereo unspecified)
- mortality at 500 µg/mL [1]: 84.5%

Structure (SMILES): CCCOC1CC(C)C([N+](=O)[O-])=C2N(Cc3ccc(Cl)nc3)CCN21 (stereo unspecified) [PAICHONGDING]
- LC50 [2]: 91.8 µM
- mortality at 500 µg/mL [1]: 100%

Structure (SMILES): CCN(Cc1ccc(Cl)nc1)C1=C([N+](=O)[O-])CCC(OC)N1C (stereo unspecified)
- mortality at 500 µg/mL [1]: 24.3%

Structure (SMILES): COC1CCC([N+](=O)[O-])=C(N(C)Cc2ccc(Cl)nc2)N1C (stereo unspecified)
- mortality at 500 µg/mL [1]: 21.6%

Structure (SMILES): CCCOC1CC(CC)C([N+](=O)[O-])=C(NCc2ccc(Cl)nc2)N1CC (stereo unspecified)
- mortality at 500 µg/mL [1]: 93.4%

Structure (SMILES): CCCOC1CC(C)C([N+](=O)[O-])=C(N(C)Cc2ccc(Cl)nc2)N1C (stereo unspecified)
- mortality at 500 µg/mL [1]: 28.3%

Structure (SMILES): COC1CC(C)C([N+](=O)[O-])=C2N(Cc3cnc(Cl)s3)CCN21 (stereo unspecified)
- LC50 [2]: 190 µM
- mortality at 500 µg/mL [1]: 100%

Structure (SMILES): CCOC1CC(C)C([N+](=O)[O-])=C(N(CC)Cc2ccc(Cl)nc2)N1C (stereo unspecified)
- Repellency [4]: 66.4%
- mortality at 500 µg/mL [1]: 31.8%

Structure (SMILES): CC(C)OC1CCC([N+](=O)[O-])=C(N(C)Cc2ccc(Cl)nc2)N1C (stereo unspecified)
- mortality at 500 µg/mL [1]: 17.6%
